Compound activity as filed in PubChem BioAssay.
This is a sample that favours compounds with a hit; in the whole collection about 1.8% have one here.
M4 PAM: positive allosteric modulators of human muscarinic M4 receptor; activation, % at 3 µM; CHO-K1 hM4/Gqi5, Fluo-8 calcium fluorescence, ACh EC20; 0% = ACh EC20, 100% = maximal ACh; P08173; actives 0.4% (n = 360,000); AID 624126;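 active means activation above its plate's cutoff, the mean activation of sample wells plus 3 SD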
M5 antag: antagonists of human muscarinic M5 receptor (CHRM5); AID 624040; inhibition, % at 3 µM; actives 0.59% (n = 360,000); CHO-hM5 cells, Fluo-8 calcium fluorescence, ACh EC80;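 active means inhibition above a per-plate cutoff, the mean of that plate's test compounds plus 3 SD, cut at about 27% in these data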;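 further: 0% = acetylcholine EC80 with DMSO and 100% = DMSO without agonist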
Target sequence (P08912 whole entry, looked up): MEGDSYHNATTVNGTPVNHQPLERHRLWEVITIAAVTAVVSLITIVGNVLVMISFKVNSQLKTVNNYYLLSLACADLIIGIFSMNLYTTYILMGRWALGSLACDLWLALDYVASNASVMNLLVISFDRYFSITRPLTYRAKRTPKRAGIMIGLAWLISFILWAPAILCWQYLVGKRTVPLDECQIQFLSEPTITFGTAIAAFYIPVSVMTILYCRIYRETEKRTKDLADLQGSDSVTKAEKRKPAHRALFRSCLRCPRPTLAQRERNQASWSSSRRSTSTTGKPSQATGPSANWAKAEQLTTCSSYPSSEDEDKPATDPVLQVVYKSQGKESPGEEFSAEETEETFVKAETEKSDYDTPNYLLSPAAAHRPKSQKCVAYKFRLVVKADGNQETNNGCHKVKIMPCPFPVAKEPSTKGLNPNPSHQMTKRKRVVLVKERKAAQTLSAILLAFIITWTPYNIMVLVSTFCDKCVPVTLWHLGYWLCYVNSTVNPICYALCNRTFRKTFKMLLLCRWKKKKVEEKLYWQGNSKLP
M5 PAM: CHRM5 positive allosteric modulation. CHO-K1 hM5, Fluo-8 calcium, ACh EC20 PAM; 0% = ACh EC20, 100% = ACh EC100. activation, % at 3 µM. actives 0.3% (n = 360,000);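 active means activation above the run cutoff, the mean activation of all test compounds plus 3 SD, cut at about 18% in these data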
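System: CHO-K1 hM5 cells. Reagent: acetylcholine, EC20 level. Compound dosing: single dose, 3 µM nominal final test concentration. Timing: Post-acetylcholine fluorescence recording 140 s. Detection: Fluo-8 calcium fluorescence. Read-out: % activation, ACh-normalized. Benchmarks: ACh EC20 and EC100 wells. Repeats: singlicate, one well per test compound.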
CHRM4 agonist: CHRM4 agonism in calcium assay; P08173; CHO-K1 hM4/Gqi5, Fluo-8 calcium fluorescence; vehicle 0%, full acetylcholine response 100%; activation, % at 3 µM; actives 0.14% (n = 360,000); AID 624127;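 active means activation above the run mean over all test wells plus 3 SD, cut at about 32% in these data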;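 further: peak over basal fluorescence ratio per well then scaled between controls; 0% = DMSO wells and 100% = acetylcholine at EC100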
CHRM5 agonist: CHRM5 agonism in calcium assay. actives 0.19% (n = 360,000). CHO-K1 hM5 cells, Fluo-8 calcium fluorescence; 0% DMSO wells, 100% maximal acetylcholine response. P08912. activation, % at 3 µM. AID 624037;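 active means activation above the run's mean over test compounds plus 3 SD, cut at about 23% in these data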;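 further: signal is peak over basal fluorescence ratio across the kinetic read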
CHRM4 antagonist: antagonists of human muscarinic M4 receptor (CHRM4). AID 624125. actives 0.73% (n = 360,000). inhibition, % at 3 µM. CHO-hM4 cells, ACh EC80, Fluo-8 calcium fluorescence. P08173;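 active means inhibition above its plate's cutoff, the mean inhibition of sample wells plus 3 SD, cut at about 27% in these data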;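 further: 0% = acetylcholine EC80 with DMSO and 100% = DMSO without agonist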
* hit, by the source's call; + = active, no number.

SMILES	M4 PAM	M5 antag	M5 PAM	CHRM4 agonist	CHRM5 agonist	CHRM4 antagonist
O=C(CCC1CCCC1)NCc1cccs1	19.9*	-0.7	2.2	0.3	-1.6	21.5
O=C(CNC(=O)c1cncc(Br)c1)Nc1ccc(F)c(F)c1F	4.2	15.8	-7.7	2.2	-2.3	-0.6
CCS(=O)(=O)N1CCC(C(=O)Nc2ccc3c(c2)CCC3)CC1	-4.3	1.7	2.6	2.1	-0.2	-3.7
Cc1ccc(NC(=O)c2cc(NC(=O)c3ccco3)ccc2N2CCOCC2)cc1	1.1	0.4	-8.6	8.3	1.4	-1.7
Cn1c(N)c(C(=O)COC(=O)Cc2ccc(Br)cc2)c(=O)n(C)c1=O	14.2	-10.1	8.8	0.6	1.6	-10.4
CN(C(=O)CCNC(=O)Cn1cnc2ccccc2c1=O)c1ccc(Br)cc1	-4.0	6.2	0.4	0.8	-0.5	9.4
CC(O)(C(=O)c1ccccc1)c1ccccc1 (stereo unspecified)	21.5	9.0	-4.4	0.0	-3.9	6.1
O=C(c1c(F)cccc1F)N1CCCC(c2nc(-c3ccc(Cl)cc3)no2)C1 (stereo unspecified)	-10.0	28.3*	-25.2	10.2	-4.4	-4.2
Cc1ccccc1C(=O)NNC(=S)NC(=O)c1ccccc1	-4.5	7.5	-16.7	41.0*	23.1	0.8
Cc1cc(C)c2sc(C)[n+](CCCS(=O)(=O)[O-])c2c1	-1.5	-2.4	-1.1	1.3	3.9	-4.0
COc1ccc(OC)c(-c2c3cc(O)c(=O)cc-3oc3cc(O)c(O)cc23)c1	-17.1	12.2	-13.0	60.0*	54.6*	13.2
Oc1ccc(Cl)cc1CNCc1ccc(Cl)cc1	5.1	8.7	-0.2	8.1	11.4	-1.3
CC(C)Cc1nn2c(N)c(/C=C3\C=Nc4ccccc43)c(=O)nc2s1	-8.4	32.2*	-18.7	14.0	2.7	1.0
COc1cccc(CNCc2cccnc2)c1OCc1ccccc1	9.9	-12.2	8.0	2.3	-1.2	-14.5
COc1cccc(/C=C2\C(=O)C(=O)c3ccccc32)c1	-1.8	-5.4	1.3	1.3	-1.7	31.0*
COc1ccc2[nH]c3c(NCCC4=CCCCC4)ncnc3c2c1	-12.4	31.7*	-31.0	20.1	10.9	6.0
O=C(CN1CCN(S(=O)(=O)c2ccccc2)CC1)N1CCc2ccccc21	5.8	-1.1	2.3	2.1	0.2	-5.4
COc1cccc(CNC(=O)c2nnn(CC(=O)Nc3ccc4c(c3)OCO4)c2N)c1	-11.8	9.2	-1.1	0.6	2.0	9.1
OC(C#Cc1ccccc1)(c1ccccc1)c1ccccc1	-6.2	11.7	-1.8	-1.0	-1.5	7.9
COc1cc(F)ccc1S(=O)(=O)N1CCN(C23CC4CC(CC(C4)C2)C3)CC1	-19.9	3.0	-5.0	2.5	-7.3	13.7
COc1ccc(-n2nc(C(=O)NCC(=O)Nc3cc(OC)c(OC)c(OC)c3)c3ccccc3c2=O)cc1OC	-12.0	17.1	-12.9	18.1	3.4	26.6*
COc1ccc(NC(=O)Nc2ccc(Cc3ccncc3)cc2)cc1OC	-4.0	4.8	-27.8	5.4	-6.1	-1.5
Cc1cccc(NC(=O)CSc2nc3nc(C)cc(C)n3n2)c1	4.0	-8.9	5.3	1.9	0.5	4.5
CCOc1ccc(Nc2nc(N)nc(CSC(=S)N3CCOCC3)n2)cc1	-22.3	34.0*	-26.1	13.7	-9.7	2.4
CC(c1nc2ccccc2[nH]1)n1c(=O)c(-c2cccnc2)nc2ccccc21 (stereo unspecified)	4.7	-17.6	18.4*	-2.1	2.8	-15.0
SMILES	M4 PAM	M5 antag	M5 PAM	CHRM4 agonist	CHRM5 agonist	CHRM4 antagonist
CCC1=C(OC(=O)N(CC)CC)N2C(=O)OC(=NCCOC)[C@]2(Cc2ccccc2)[C@H]2C1=CC[C@H]1C(=O)NC(=O)[C@H]12	9.3	-89.9	26.5*	0.9	6.8	-2.4
C#CCOCCOCCOCCNc1nc(N2CCN(C(=O)Cn3cc(CCO)nn3)CC2)nc(N2CCN(C(=O)Cn3cc(CCCCN)nn3)CC2)n1	2.0	4.2	9.8	0.8	2.8	0.0
CN1CCN(c2ncnc3scc(-c4ccccc4Cl)c23)CC1	-9.5	29.8*	-15.6	3.6	-7.8	3.7
S=C1NCCN1CC1CCN(CCC23CC4CC(CC(C4)C2)C3)CC1	-15.0	10.9	-15.9	2.7	-3.0	57.9*
COc1cccc(C(=O)NCCSCc2ccccc2Cl)c1	-5.5	-7.3	18.1*	1.8	-6.3	-8.8
COc1cc(C(=O)C(=O)N2CCN(c3ccccc3)CC2)cc2ccccc12	3.5	-18.9	18.5*	5.1	0.5	-18.5
CCN(C(=O)COC(=O)C1CCN(S(=O)(=O)c2c(Cl)cccc2Cl)CC1)C1CCCCC1	-10.4	-18.0	0.0	11.7	-3.6	-6.3
COc1ccc(CNC(=O)c2c(-c3c(F)cccc3Cl)noc2C)cc1	-1.1	8.0	-5.9	0.9	-5.8	-1.8
CC(=O)Nc1cc(S(=O)(=O)C(F)(F)F)ccc1Cl	1.0	-9.8	18.6*	0.2	-1.5	-2.2
CC(=O)c1cccc(NC(=O)NCCc2ccc(Cl)cc2)c1	16.1*	12.3	-2.2	8.9	1.3	-0.1
COc1cccc(C(=O)Oc2cc3c4c(c2)C(C)=CC(C)(C)N4C(=O)C3=O)c1	-8.2	46.0*	0.5	6.9	56.6*	24.2
Cc1ccc2nc(SCC(=O)Nc3cc(C)on3)c(C)cc2c1	-5.7	22.2	-9.1	0.9	-4.1	-3.1
O=c1c2ccccc2[nH]c(=S)n1CCN1CCN(Cc2ccccc2)CC1	-11.9	6.4	-0.3	1.9	-7.1	4.8
c1ccc(CSc2ncnc3c2cnn3-c2ccccc2)cc1	1.2	4.3	-2.1	0.4	-2.6	1.3
COc1cccc(NC(=O)NNC(=O)C(C)Oc2ccc3ccccc3c2)c1 (stereo unspecified)	-4.4	-1.4	-4.1	2.1	-2.1	5.8
CC/C(=N/N=C(\CC)c1ccccc1)c1ccccc1	-2.8	1.6	-4.0	0.0	0.6	0.7
Cc1ccc(-c2nnc(N3CCCCC3)c3ccccc23)cc1S(=O)(=O)N(C)C	3.3	-0.4	-4.1	2.4	0.3	-4.4
CCN1/C(=C/C=C/c2oc3ccc(-c4ccccc4)cc3[n+]2CC)Oc2ccc(-c3ccccc3)cc21	-3.3	101.7*	-33.9	+	+	98.8*
